Measured values as given in article PMC3625458 (Journal of medicinal chemistry, 2013).
“Also recorded” adds a separate entry of the source. One block for each compound: values may come before it.

How the values were obtained:
[1] = target: human calmodulin dependent kinase II alpha (αCaMKII) (Homo sapiens, UniProt Q9UQM7); experiment: CaM Kinase II Assay CycLex kit; format: biochemical
Summary of the method: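 Human αCaMKII activity measured with a commercial CaM kinase II assay kit following the maker's recommendations. Test compound in serial dilutions; all samples run in triplicate. Data normalized and log-transformed, then fit by non-linear regression to a sigmoidal dose-response curve with variable slope to obtain IC50.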

[2] = In vitro microsome stability assay; format: in vitro ADME; conditions: rat, liver microsomes
[3] = target: CDPK1 G128S (Toxoplasma gondii, UniProt Q9BJF5, G128S); experiment: CDPK1 G128S mutant kinase assay, syntide-2 peptide ELISA; format: biochemical
[4] = target: CDPK1 G128M (Toxoplasma gondii, UniProt Q9BJF5, G128M); experiment: CDPK1 G128M mutant kinase assay, syntide-2 peptide ELISA; format: biochemical
[5] = target: CDPK1 G128A (Toxoplasma gondii, UniProt Q9BJF5, G128A); experiment: CDPK1 G128A mutant kinase assay, syntide-2 peptide ELISA; format: biochemical
[6] = target: CDPK1 G128T (Toxoplasma gondii, UniProt Q9BJF5, G128T); experiment: CDPK1 G128T mutant kinase assay, syntide-2 peptide ELISA; format: biochemical
[7] = tested on: T. gondii type II Pru-LUC strain; experiment: Murine infection model of toxoplasmosis; format: in vivo, mouse; conditions: 30 days post-infection, 5 mg/kg daily i.p. for 10 days
[8] = tested on: T. gondii highly virulent RH strain; conditions: cited from earlier work
[9] = tested on: T. gondii 2F clone of the type I RH strain in HFF cells; experiment: Inhibition of parasite growth in vitro in HFF monolayers; format: cell-based, Toxoplasma gondii

Structure (SMILES): Cc1cccc(Cc2nn(C(C)(C)C)c3ncnc(N)c23)c1 [Compound 1, 3-methyl-benzyl pyrazolo [3,4-d] pyrimidine]
IC50 [1]: > 10000 nM | sensitivity of human CamKIIα ([1]; Phe gatekeeper): completely resistant | microsome stability [2]: extremely unstable; also recorded: poor microsome stability | IC50 [3]: 22.9 ± 7.5 nM | shift in potency vs Gly gatekeeper ([3]; Gly to Ser): 3-5 fold | IC50 [4]: > 10000 nM | sensitivity of Met gatekeeper TgCDPK1 ([4]; Gly to Met): completely insensitive | IC50 [5]: 13.7 ± 7.1 nM | shift in potency vs Gly gatekeeper ([5]; Gly to Ala): 3-5 fold | IC50 [6]: 222 ± 43.7 nM | additional decrease in inhibition ([6]; Gly to Thr, relative to Ala or Ser): 10 fold

Structure (SMILES): CC(C)(C)n1nc(Cc2cccc(Cl)c2)c2c(N)ncnc21 [Compound 3, 3-chloro-benzyl pyrazolo [3,4-d] pyrimidine]
brain tissue cyst burden in surviving mice [7]: considerable variation in the reduction of cyst numbers

microsomal CLint [2]: > 350 µL/min/mg
Structure (SMILES): CC(C)(C)n1nc(Cc2cccc(Br)c2)c2c(N)ncnc21 [Compound 4, 3-bromo-benzyl pyrazolo [3,4-d] pyrimidine]

Structure (SMILES): CC(C)(C)n1nc(Cc2cccc3ccccc23)c2c(N)ncnc21 [Compound 6, 1-napthylmethyl-PP]
parasite burdens ([8]; 10-fold higher doses, i.p. inoculation): modest reduction in parasite burdens | protection against lethal challenge ([8]; oral administration, RH strain): failed to protect

microsomal CLint [2]: 250 µL/min/mg
Structure (SMILES): CC(C)(C)n1nc(Cc2cc(Cl)ccc2F)c2c(N)ncnc21 [Compound 10]

Structure (SMILES): CC(C)n1nc(Cc2cccc(Cl)c2Cl)c2c(N)ncnc21 [Compound 11]
microsomal CLint [2]: 190 µL/min/mg | brain tissue cyst burden in surviving mice [7]: considerable variation in the reduction of cyst numbers

microsomal CLint [2]: > 350 µL/min/mg
Structure (SMILES): CC(C)(C)n1nc(Cc2cccc(Cl)c2F)c2c(N)ncnc21 [Compound 18]

microsomal CLint [2]: > 350 µL/min/mg
Structure (SMILES): CC(C)(C)n1nc(Cc2ccc(F)c(Cl)c2)c2c(N)ncnc21 [Compound 20]

microsomal CLint [2]: > 350 µL/min/mg
Structure (SMILES): CC(C)n1nc(Cc2cc(F)cc(Cl)c2)c2c(N)ncnc21 [Compound 21]

Structure (SMILES): CC(C)(C)n1nc(Cc2cc(F)cc(F)c2)c2c(N)ncnc21 [Compound 24]
brain tissue cyst burden in surviving mice ([7]; 5 mg/kg): much more potent and uniform protection; also recorded: most effective in reducing the chronic burden of CNS infection

Structure (SMILES): CC(C)n1nc(C(O)c2cccc(Cl)c2Cl)c2c(N)ncnc21 (centres unmarked) [Compound 25]
microsomal CLint [2]: 68 µL/min/mg | activity against T. gondii [9]: inactive

microsomal CLint [2]: 107 µL/min/mg
Structure (SMILES): CC(C)n1nc(C(F)c2cccc(Cl)c2Cl)c2c(N)ncnc21 (centres unmarked) [Compound 26]

Structure (SMILES): CCc1nc(N)nc(N)c1-c1ccc(Cl)cc1 [pyrimethamine, reference compound]
treatment time required to demonstrate potent inhibition of growth ([9]; 4 h vs 24 h treatment, growth to 72 h): at least 24 h
